High-throughput results deposited in PubChem BioAssay by Sanford-Burnham Center for Chemical Genomics.
Hits are enriched below; roughly 3% of the tested compounds scored in any of these assays.
SENP8 block-1 = human SENP8 protease inhibitors, primary screen, biochemical, fluorescence, Nedd8 protein substrate, uHTS; Sentrin-specific protease 8 (Homo sapiens), Q96LD8; recombinant SENP8; inhibition, % at 20 µM; 360,000 compounds, 0.64% hits; AID 602440, 2012; in the data active = inhibition mostly above about 40%, no sharp cut-off; inactive = mostly below about 27%
SENP8 block-2 = SENP8 protease inhibitors, primary screen, biochemical, luminescence; purified SENP8, Z-RLRGG-aminoluciferin cleavage; 330,000 compounds, 1.2% hits; inhibition, % at 10 µM; in the data active = inhibition above about 50%
SENP6 inh = SENP6 protease inhibitors, primary screen, biochemical, luminescence, uHTS; Recombinant SENP6 catalytic domain, aminoluciferin luminescence; inhibition, % at 10 µM; 330,000 compounds, 1.8% hits;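 active = inhibition above about 50% at the single tested dose, limit read from the data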;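 also: plate controls were DMSO wells with enzyme for no effect and DMSO wells lacking enzyme for full effect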
Target sequence (Q9GZR1 628-1112 limits assumed): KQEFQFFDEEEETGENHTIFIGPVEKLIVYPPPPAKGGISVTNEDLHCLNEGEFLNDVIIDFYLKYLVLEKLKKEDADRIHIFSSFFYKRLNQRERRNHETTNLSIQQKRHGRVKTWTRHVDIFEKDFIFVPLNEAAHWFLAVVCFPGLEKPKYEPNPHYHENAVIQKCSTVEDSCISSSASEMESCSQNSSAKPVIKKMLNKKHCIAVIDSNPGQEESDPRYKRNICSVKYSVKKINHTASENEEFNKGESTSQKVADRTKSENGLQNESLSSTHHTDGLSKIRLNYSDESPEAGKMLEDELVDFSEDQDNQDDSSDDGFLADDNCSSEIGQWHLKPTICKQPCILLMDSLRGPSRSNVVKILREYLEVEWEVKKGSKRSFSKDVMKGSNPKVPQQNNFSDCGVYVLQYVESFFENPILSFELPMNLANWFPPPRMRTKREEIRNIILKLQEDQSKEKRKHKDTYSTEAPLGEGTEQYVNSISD
Apaf1 inhib = inhibitors of human Apaf-1 apoptosome, primary screen, biochemical, DEVD-Rh110 fluorescence, uHTS; Apoptotic protease-activating factor 1 (Homo sapiens), O14727; reconstituted apoptosome caspase-3 activity; inhibition, % at 20 µM; 330,000 compounds, 0.71% hits; AID 489030, 2010; active = inhibition of at least 40% at 20 µM;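 also: plate controls were DMSO wells for no effect and DEVD-CHO caspase inhibitor wells for full effect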
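Material: reconstituted apoptosome with Apaf-1, cytochrome c, caspase-9, procaspase-3, dATP / Buffer or medium: pH 7.5 Hepes buffer with CHAPS, BSA, DTT / Also added: cytochrome c with DEVD-Rh110 / Schedule: compound with Apaf-1, dATP, procaspase-3 30 min, then 50 min reaction, room temperature / Technique: rhodamine 110 fluorescence at Ex 480/Em 540 nm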
SENP7 inh = SENP7 protease inhibitors, primary screen, biochemical, luminescence, uHTS | Sentrin-specific protease 7 (Homo sapiens), Q9BQF6 | recombinant SENP7, Z-RLRGG-aminoluciferin luminescence, 40 min | inhibition, % at 5 µM | 330,000 compounds, 1.5% hits | AID 434973, 2010;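 active = inhibition above about 50% at the single test dose, limit read from the data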;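 also: plate controls were DMSO with enzyme for no effect and no enzyme buffer wells for full effect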
UBC13 polyUb = UBC13 polyubiquitin chain formation inhibitors, primary screen, biochemical, TR-FRET, uHTS | Ubiquitin-conjugating enzyme E2 N (Homo sapiens), P61088 | inhibition, % at 20 µM | 330,000 compounds, 0.47% hits; in the data active = inhibition above about 45%, passing the limit was not always enough
Target sequence (P61088 whole entry, looked up): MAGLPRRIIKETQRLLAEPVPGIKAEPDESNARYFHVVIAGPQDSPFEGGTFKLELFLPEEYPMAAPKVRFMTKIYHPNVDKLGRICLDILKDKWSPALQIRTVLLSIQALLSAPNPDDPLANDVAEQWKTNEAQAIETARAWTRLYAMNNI
SENP8 inh conf = human SENP8 protease inhibitors, confirmation, biochemical, Nedd8 protein substrate, single concentration; inhibition, % at 25 µM; purified SENP8, Nedd8-AMC/pro-Nedd8 cleavage fluorescence, 30 min; AID 624319, 2012; 1,400 compounds, 15% hits; shares compounds with SENP8 block-1; in the data active = inhibition mostly above about 39%, no sharp cut-off; inactive = mostly below about 34%
Active calls of the source: *; x = no result given.

SMILES | SENP8 block-1 | SENP8 block-2 | SENP6 inh | Apaf1 inhib | SENP7 inh | UBC13 polyUb | SENP8 inh conf
CN1C2=CC=CC=CC2=[N+](C)C12C=CC(=[N+]([O-])[O-])C=C2[N+](=O)[O-] (centres undefined) | 53* | 4 | 16 | -3 | 13 | -208 | 26
CN(C)c1ccc(C=Nc2ccc(N(C)C)cc2)cc1 | 5 | -16 | 22 | 39 | 23 | -27 | x
O=C(/C=C/c1cccnc1)c1ccccc1O | 0 | 4 | -5 | 4 | 0 | 12 | x
CCn1c(SCC(=O)O)nnc1-c1ccccc1 | 24 | -2 | 2 | -4 | -10 | -5 | x
CC(C)=CCc1c(O)cc2c(c1O)C(=O)CC(c1ccccc1)O2 (centres undefined) | 42* | -11 | -14 | -5 | 6 | -6 | 14
CC(Nc1ccc(Br)cc1)C(=O)N/N=C/c1ccccc1OCc1ccccc1 (centres undefined) | 46* | -13 | -3 | 10 | -7 | -15 | 22
O=C(CCN1C(=O)/C(=C/c2ccc(Cl)cc2)SC1=S)Nc1cccc(C(=O)O)c1 | 18 | 34 | 8 | 3 | 5 | -24 | x
COc1ccc(C(O)c2nc(-c3cccc(CO)c3)cs2)cc1 (centres undefined) | 13 | x | x | x | x | x | x
COc1cc(C2(c3ccc(O)c(OC)c3)C(=O)Nc3c(C)cc(Br)cc32)ccc1O | 40* | -8 | -10 | 13 | 10 | -10 | 15
O=C(O/N=C\c1ccc(N2CCCCC2)c([N+](=O)[O-])c1)c1ccc(Cl)cc1Cl | 49* | -19 | -12 | 15 | -12 | -20 | 5
COc1nsnc1NS(=O)(=O)c1ccc(NC(=S)NC(=O)c2ccncc2)cc1 | 25 | 8 | 0 | 2 | 19 | -3 | x
COC/C=C/C1=CC2=CC(=O)C(C)(OC(=O)c3cnc4ccccc4n3)C(=O)C2=CN1CCCOC(C)C (centres undefined) | 44* | -11 | 9 | 32 | -9 | -59 | 34
O=C(O)CCc1ccc(-c2ccc(Br)cc2)n1NC(=O)c1ccc([N+](=O)[O-])cc1 | 44* | 0 | -10 | -11 | 5 | 0 | 25
O=C(/C=C/c1ccc(Cl)cc1)NC(=S)Nc1ccccc1C(=O)O | -2 | 5 | -10 | 13 | 9 | -15 | x
Cc1[nH]c2ccccc2c1/C=C/c1cc[n+](C)cc1 | 44* | x | x | x | x | x | 32
O=C(O)c1cccc(N2C(=O)c3ccc4c5c(ccc(c35)C2=O)C(=O)N(c2cccc(C(=O)O)c2)C4=O)c1 | 50* | 1 | -1 | 4 | 7 | -50 | 50*
CCCOC(=O)c1cccc(NC(=O)C(C)(C)C)c1 | 42* | 1 | 14 | 2 | 4 | -2 | -2
O=C(N/N=C/c1ccccn1)c1cc(-c2ccc3ccccc3c2)n[nH]1 | 12 | -3 | 7 | 15 | 0 | 16 | x
COC(=O)C(Sc1ccc(Cl)cc1)C1SC(=S)N(Cc2ccccc2)C1=O (centres undefined) | 17 | x | x | x | x | x | x
Oc1ccc(NCc2ccc(OCc3ccccc3)cc2)cc1 | 32 | x | x | x | x | x | x
CCCCN1C(=N)N([C@@H](C)CN2CCC[C@H]2CN2C(N)=NC[C@H]2CC(C)C)C[C@H]1Cc1ccccc1 | 9 | 8 | 0 | 18 | -1 | 27 | x
CC(=O)Nc1ccc(S(=O)(=O)NC2=C(N3CCN(Cc4ccccc4)CC3)C(=O)c3ccccc3C2=O)cc1 | 25 | x | x | x | x | x | x
CCNC(=O)C1(C)CCCN(C(=O)c2sc(-c3ccccc3)nc2C)C1 (centres undefined) | 10 | x | x | x | x | x | x
NC(=O)C1CCN(c2oc(-c3ccccc3F)nc2S(=O)(=O)c2ccc(Cl)cc2)CC1 | 14 | -3 | 1 | 0 | -2 | 4 | x
CCOC(=O)c1c(C)oc2ccc(O)cc12 | 16 | -6 | -27 | 3 | -8 | 25 | x
SMILES | SENP8 block-1 | SENP8 block-2 | SENP6 inh | Apaf1 inhib | SENP7 inh | UBC13 polyUb | SENP8 inh conf
CC(=O)OCCNc1cc(SCc2ccco2)c2nonc2c1[N+](=O)[O-] | 76* | x | x | x | x | x | 10
O=C1C(Cl)=C(N2CCN(Cc3ccccc3)CC2)C(=O)N1c1ccccc1 | 48* | -4 | -12 | 19 | -4 | -9 | 11
CCCCC(=O)N(C)c1c(CC)nc2c(OCC(=O)N(C)C)cccn12 | 11 | x | x | x | x | x | x
O=C(Cc1ccc2c(c1)OCO2)NN=Cc1ccc([N+](=O)[O-])o1 | 39* | -14 | 3 | 11 | -1 | -19 | 21
CC1(C(=O)NCc2cccs2)Cc2c(-c3ccc(C(N)=O)cc3)ccnc2O1 (centres undefined) | 14 | x | x | x | x | x | x
CCOC(=O)[C@]12CCC=C1N(Cc1ccccc1)C(=O)[C@H](CC(=O)NCc1cccs1)C2 | 0 | x | x | x | x | x | x
O=C(Oc1ccccc1[N+](=O)[O-])c1cccnc1 | 46* | -2 | -1 | -13 | 0 | 10 | 12
Cc1ccc(S(=O)(=O)N2CCOCC2)cc1C(=O)OCC(=O)N1CCc2ccccc2C1 | 51* | x | x | x | x | x | 37
CCCCOc1ccc(/C=N/NC(=S)Nc2cccc(C)c2C)cc1 | 40* | 1 | 3 | 19 | 12 | 5 | 5
O=C(Nc1ccc(N2CCOCC2)cc1)C1CCN(S(=O)(=O)Cc2ccccc2)CC1 | 40* | 3 | -11 | 1 | 2 | -1 | 7
CCOC(=O)c1cnn(-c2cc(C(C)(C)C)nc3c(-c4ccccc4)c(C)nn23)c1N | 2 | -3 | 4 | -9 | -2 | -1 | x
Cc1cc(N2CCN(C)CC2)nc2ccc(NC(=S)N3CCCCC3)cc12 | -430 | x | x | x | x | x | x
CC(NC(=O)Nc1ccc(O)cc1)(C(F)(F)F)C(F)(F)F | 78* | -1 | -12 | 8 | 9 | 8 | 18
Cc1[nH]n(-c2ccc([N+](=O)[O-])cc2)c(=O)c1C=NCCc1c(C)[nH]c2ccccc12 | 42* | 9 | 7 | 15 | 14 | -8 | -10
Cc1cc(C)n(C(CC(=O)N2CCc3ccccc3C2)C(=O)O)n1 (centres undefined) | 44* | 0 | -9 | 6 | 2 | 5 | 10
CC(Sc1ccsc1[N+](=O)[O-])C(=O)NCCc1ccc(Cl)cc1 (centres undefined) | 42* | 5 | 8 | 7 | -1 | 7 | 15
COc1cccc(-c2nc(N3CCN(C)CC3)c3ccccc3n2)c1O | 15 | 4 | -12 | 7 | 0 | 3 | x
COC(=O)c1c(SCc2cccc3ccccc23)nc(=O)[nH]c1C | 11 | -4 | -9 | -2 | -3 | 7 | x
CCOC(=O)N1CCN(C(=O)COC(=O)CNC(=O)c2ccc(C)cc2)CC1 | 43* | 9 | -8 | -8 | 2 | -2 | 21
